# Assay outcomes (PubChem)
# A selection: hits, their analogues and other compounds. The true share with any hit is near 4.3%.
# Rin1 Abl inh = human Rin1-Abl interaction inhibition; TR-FRET Rin1/Abl binding, biochemical; inhibition, % at 7.35 µM; hit rate 0.4% among 360,000; AID 588664; in the data active means inhibition above about 5%, passing the limit was not always enough
# RBBP9 inhibitor = blocks human serine hydrolase RBBP9. O75884. recombinant RBBP9, FP-Rh probe fluorescence polarization. inhibition, % at 7.94 µM. hit rate 0.2% among 220,000;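 active means inhibition above the campaign mean of all tested compounds plus 3 SD, cut at about 14% in these data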;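 further: plate controls were DMSO wells with RBBP9 for no effect and wells lacking RBBP9 protein for full effect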
#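 Test system – recombinant human RBBP9 · Input – RBBP9 2.5 µM in dispensing solution, pre-mixing · Medium – Tris buffer pH 8.0, NaCl, Pluronic · Schedule – preincubation 30 min plus labeling 45 min at 25 °C · Measured by – fluorescence polarization · Measure – % inhibition · Controls – DMSO and no-protein wells · Replicates – one well per compound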
# ALR inh = inhibitors of human sulfhydryl oxidase ALR; purified ALR, DTT oxidation, H2O2 HRP-luminol luminescence; hit rate 3.8% among 290,000; AID 485317; inhibition, % (concentration not given with the values); P55789;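 active means mean replicate inhibition above about 79%, with every replicate also reaching it, limit read from the data; inconclusive means only one of the two criteria met; inactive means mean below limit and not every replicate reaching it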
# Target sequence (P55789 whole entry, looked up): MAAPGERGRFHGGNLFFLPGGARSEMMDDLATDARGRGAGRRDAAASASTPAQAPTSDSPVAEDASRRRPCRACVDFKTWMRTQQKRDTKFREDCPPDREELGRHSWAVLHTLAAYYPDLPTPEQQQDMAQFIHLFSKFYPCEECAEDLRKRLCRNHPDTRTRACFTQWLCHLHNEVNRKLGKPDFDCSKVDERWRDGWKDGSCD
# UBC9 SUMO inh = blocks human SUMOylation mediated by UBC9; inhibition, % at 35 µM; HTRF SUMOylation assay, SAE1/SAE2 + UBC9, in vitro; hit rate 0.36% among 290,000; in the data active means inhibition above about 50%, passing the limit was not always enough; inconclusive means no clear call, values can overlap the other calls
# Target sequence (P63279 whole entry, looked up): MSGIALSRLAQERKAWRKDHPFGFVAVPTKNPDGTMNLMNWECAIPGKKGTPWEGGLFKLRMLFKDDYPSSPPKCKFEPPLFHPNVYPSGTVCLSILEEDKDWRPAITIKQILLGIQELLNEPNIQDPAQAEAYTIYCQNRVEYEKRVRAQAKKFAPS
# PREPL inhibitor = inhibits the human prolyl oligopeptidase-like enzyme. Q4J6C6. recombinant PREPL, fluorescence polarization activity-based probe. inhibition, % at 5.96 µM. hit rate 0.68% among 320,000; in the data active means inhibition above about 43%;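 further: 0% = enzyme with DMSO and 100% = wells lacking enzyme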
# UBC13 inh = human UBC13 polyubiquitination inhibition. inhibition, % at 20 µM. hit rate 0.47% among 330,000. P61088. AID 485273. UBC13 polyubiquitin chain formation, TR-FRET; in the data active means inhibition above about 45%, passing the limit was not always enough; inconclusive means no clear call, values can overlap the other calls
# Target sequence (P61088 whole entry, looked up): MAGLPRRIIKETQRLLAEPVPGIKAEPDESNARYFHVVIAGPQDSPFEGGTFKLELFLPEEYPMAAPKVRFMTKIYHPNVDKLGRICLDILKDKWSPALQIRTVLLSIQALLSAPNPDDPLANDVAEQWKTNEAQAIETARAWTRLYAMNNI
# An asterisk follows results filed as active; ? = inconclusive; · = no result given.
SMILES,Rin1 Abl inh,RBBP9 inhibitor,ALR inh,UBC9 SUMO inh,PREPL inhibitor,UBC13 inh
COc1ccc(CC(=O)NNS(=O)(=O)c2ccc(F)cc2)cc1,-2,·,·,-12,1,1
c1ccc(CNc2nc(-c3ccccc3)nc3ccccc23)cc1,-1,·,2,-18,-8,11
Cc1ccc(Nc2cc(C)c3ccc(O)cc3n2)cc1C,-2,-4,88*,1,34,20
CCNC(=O)C1(C)CCN(C(=O)c2cc(F)ccc2C)C1 (centres undefined),1,·,·,·,·,·
CCCSc1nc(O)c(C2OC(=O)c3c2ccc(OC)c3OC)c(=O)n1C (centres undefined),-2,-6,?,-4,-12,2
O=C(N/N=C/c1cc2ccccc2[nH]1)c1ccccc1Cl,-3,3,12,15,-5,3
Cc1cccc(NC(=O)c2ncn3c2C(=O)N[C@H](C)C3)c1,2,·,·,·,·,·
CCN(CC)c1ccc(CNc2ccc3c(c2)ncn3CC)cc1,·,·,98*,1,24,10
CC(C)(C)C(=O)c1sc(Nc2ccccc2)nc1N,1,-5,97*,22,1,-1
COc1ccc(N(C)C(=S)Nc2ccc3nc(C)c(C)nc3c2)cc1,-2,-12,98*,23,10,-8
O=C(N/C(=C\c1cccc(Br)c1)C(=O)N1CCOCC1)c1ccco1,0,·,-5,15,6,-8
O=C(O)c1ccc(N2N=C(c3ccccc3)CC2c2ccccc2)cc1 (centres undefined),-2,·,92*,62*,2,-3
CC(=O)c1ccc(NC(=S)NNC(=O)c2ccccc2[N+](=O)[O-])cc1,3,-2,93*,-18,7,-5
CCOC(=O)c1cc(NC(=O)CSCCO)ccc1Cl,2,2,99*,4,12,7
Cc1cccc(/C=C2/Sc3ccc(C(=O)NCCCN4CCOCC4)cc3NC2=O)c1,-2,·,2,4,4,37
COC(=O)CCC(=O)OC1(C)C(=O)C=C2C=C(C3CC3)N(c3ccccc3)C=C2C1=O (centres undefined),-2,·,-5,17,47*,-35
COc1cccc(COC(=O)C(Cc2ccccc2)NC(=O)c2ccco2)c1 (centres undefined),2,·,·,·,·,·
CCCCn1c(CCC(=O)O)ccc1-c1cccs1,-2,-4,93*,7,2,8
COc1ccccc1NC(=O)CSc1nc(N)c(-c2ccccc2)c(=O)[nH]1,-4,3,-13,13,8,-2
Cn1c(=O)c(=O)n(C)c2cc(S(=O)(=O)CCC(=O)NCc3ccccc3)ccc21,2,·,99*,10,0,5
OCC1OC(n2ccc3c(SCc4ccccc4)ncnc32)C(O)C1O (centres undefined),0,·,·,·,·,·
CC1(C)CC(=O)C(C=Nc2ccc(O)cc2)=C(O)C1,-6,-4,99*,-3,-3,0
Cc1ccc2nc(N(CCN3CCOCC3)C(=O)CCS(=O)(=O)c3ccccc3)sc2c1,0,·,9,·,2,3
CN(C)C(=C(C#N)C#N)N1CCN(c2ccc(Cl)cc2)CC1,1,-8,39,13,-13,4
Cc1ccc(C=Nc2ccc(N(C)C)cc2)o1,-1,4,98*,-44,40,-5
SMILES,Rin1 Abl inh,RBBP9 inhibitor,ALR inh,UBC9 SUMO inh,PREPL inhibitor,UBC13 inh
O=C(Cc1ccc(F)cc1)Nc1ccccc1N1CCCC1,0,·,89*,-1,16,0
Cn1c(=O)c2c(nc(CN3CCN(c4ccccc4)CC3)n2Cc2c(F)cccc2Cl)n(C)c1=O,-3,-8,97*,4,15,-8
COC(=O)CCC(=O)OC1(C)C(=O)C2=CN(c3ccccc3)C(c3ccc(OC)cc3)=CC2=C(Br)C1=O (centres undefined),3,·,-37,·,30,-102
COc1cc(C(=O)NCc2nnc(SCC(=O)Nc3cc(C)cc(C)c3)o2)cc(OC)c1OC,-1,-9,97*,-10,0,8
CCOC(=O)N1CCC(Nc2c(NCCCN(CC)c3cccc(C)c3)c(=O)c2=O)CC1,-3,-2,99*,6,14,10
COc1ccc(OC)c(Nc2c3c(nc4ccccc24)CCC3)c1,-7,·,98*,6,18,-2
O=C(Sc1n[nH]c(=O)[nH]c1=O)c1ccccc1,0,·,·,·,·,·
COc1ccc(C(=O)Nc2ccc(N3CCCCCC3)cc2)cc1S(=O)(=O)N1CCOCC1,2,·,98*,·,9,15
CCN(CC)c1ccc(/C=N/NC(=O)C2CC2)cc1,-1,·,100*,-5,1,-1
CN1C[C@@H]2C(c3ccc(C(F)(F)F)cc3)C3(c4cccnc4)CC2(C3)[C@H]1c1ccccc1 (some centres undefined),7,·,-40,-29,2,25
CC(C)C(NC(=O)CSCc1ccc([N+](=O)[O-])cc1)C(C)C,0,3,98*,-1,5,4
Cc1ccn2cc(CSc3ccccc3N)nc2c1,1,-2,29,15,11,1
COc1cccc(-n2c(CNC(=O)OC(C)(C)C)n[nH]c2=S)c1,-4,-9,89*,-4,-1,6
COc1ccc2[nH]c(C)c(CCN3C(=O)C4C5C=CC(C5)C4C3=O)c2c1 (centres undefined),-1,-6,96*,7,7,9
CCOC(=O)/C(=N\Nc1ccccc1Cl)N(C)C1CCCCC1,2,-2,99*,-1,2,-9
O=[N+]([O-])c1ccc2nc(CN3CCCCC3)[nH]c2c1,1,6,0,14,0,5
CCOC(=O)N1CCN(C(=O)c2ccc(Cn3c(=S)[nH]c4ccc(Br)cc4c3=O)cc2)CC1,1,·,3,-5,5,19
CCOC(=O)C1CC2=C(CC(C)(C)CC2=O)N(CCOC)C1=O (centres undefined),-2,·,·,·,·,·
O=C(O)c1ccc(N/N=C/c2ccc3c(c2)OCO3)cc1,0,3,99*,-20,-5,-2
Cc1noc(NS(=O)(=O)c2ccc(NC(=O)c3ccc(N4C(=O)c5ccccc5C4=O)cc3)cc2)c1C,1,-8,-1,5,-8,-8
Cc1ccc(N=Nc2c(C)[nH]n(C(N)=S)c2=O)cc1C,-6,-11,-12,12,6,-37
C/C(=N\NC(=O)CCCNc1ccccc1)c1ccncc1,6,-13,48,5,7,-6
CC(=O)c1cccc(OCC(=O)N(CCC2=CCCCC2)c2c(N)n(Cc3ccccc3)c(=O)[nH]c2=O)c1,2,·,·,·,·,·
CCC1CCCCN1CCCNC(=O)C1CCCN(c2ncnc3c2nc2n3CCCCC2)C1 (centres undefined),-1,·,-1,12,13,35
O=c1c(Cl)c(Cl)cnn1Cc1ccccc1Cl,·,-7,95*,4,-6,·
CN(Cc1ccccc1)CC(O)CN(C)Cc1ccccc1,6,·,·,·,·,·
